For one data set, the system named is Vero. Kind of data set: (§1) Cytotoxicity against African green monkey Vero cells assessed as reduction in cell viability incubated for 48 hrs by MTT assay. The format is cell-based. The following applies: chlorocebus sabaeus, vero, 48 h. The procedure, abridged:
(§2)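 MTT viability readout. Cells plated at 1.0 ×10⁴ per well overnight, then exposed to compounds, with 0.1% DMSO vehicle as control: SNB-19 for 24 h, Vero for 48 h. MTT at 0.5 mg/mL final, 4 h at 37 °C; formazan dissolved in DMSO, absorbance at 570 nm. CC₅₀ from % viability versus control; each concentration repeated 3 times independently.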
Background: Tetrazolium assays rely on reduction of a dye to a coloured formazan, in cell work by metabolically active cells.

Data set [1] in a line: Selectivity index, ratio of CC50 for African green monkey Vero cells to EC50 for Zika virus PRVABC-59. The following applies: read-out: Ratio CC50/EC50. Type of data set: toxicity. The procedure, abridged:
(§3)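 Selectivity index taken as CC₅₀ over EC₅₀. CC₅₀ comes from MTT in Vero (48 h) or SNB-19 (24 h) cells. EC₅₀ comes from the ZIKV PRVABC59 titer-reduction assay in SNB-19 cells (MOI 1, 24 h, focus-forming units on Vero).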

For another data set, the system named is Zika virus. Kind of data set: Antiviral activity against Zika virus PRVABC-59 infected in human SNB19 cells assessed as reduction in viral titer incubated for 24 hrs by viral titer assay. The format is functional, organism-based, SNB-19. The gist of the method:
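SNB-19 glioblastoma cells seeded 1 day ahead and pretreated 1 h with graded compound concentrations (final DMSO 0.1%). Infected with C6/36-derived PRVABC59 at MOI 1; supernatants taken 24 h post-infection. Virus titred by focus-forming unit assay on confluent Vero monolayers: 2 h inoculation, methylcellulose overlay for 48 h, PFA fixation, 4G2 antibody then HRP secondary, DAB–nickel, foci counted. Niclosamide reference included each run.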

Data set [2] is described as follows: Selectivity index, ratio of CC50 for human SNB19 cells to EC50 for Zika virus PRVABC-59. Type of data set: toxicity. To be noted: read-out: Ratio CC50/EC50. The procedure, abridged:
as §3

A further data set deals with SNB-19. Kind of data set: (§4) Cytotoxicity against human SNB19 cells assessed as reduction in cell viability incubated for 24 hrs by MTT assay. Type of data set: cell-based. The following applies: snb-19, 24 h. The gist of the method: as §2
Data set [3] can be described thus: as §1. Type of data set: cell-based. To be noted: chlorocebus sabaeus, Vero cells. The procedure, abridged: as §2
Data set [4] is described as follows: as §4. The format is cell-based, SNB-19. The following applies: SNB19 cells. The gist of the method:
as §2

Where [5] appears, read: Zika virus, PRVABC-59, SNB-19, 24 h, read-out: EC50.

One may read the CC50 as the concentration giving 50% cytotoxicity. As a reminder, the EC50 is the midpoint of the concentration-response curve. As to `C=C1CC[C@@H]2[C@](C)(CO)[C@H](O)CC[C@@]2(C)[C@@H]1C/C=C1/C(=O)OC[C@H]1Oc1cccnc1[N+](=O)[O-]`, the values for the CC50 in the data set with Vero and in the data set with SNB-19 were 37.7 µM and 67.7 µM, respectively. In addition, the selectivity ratio in data set [1] stood at 3; in data set [2], 5.4. In the data set on Zika virus (setting [5]), the EC50 is 12.5 µM.

Take `C=C1CC[C@@H]2[C@](C)(CO)[C@H](O)CC[C@@]2(C)[C@@H]1C/C=C1/C(=O)OC[C@@H]1Oc1ccnc2ccccc12`: the CC50 at 48 h in data set [3] was 20.7 µM. Moreover, in the data set with Zika virus (snb-19), the EC50 result is “Not Active”. Moreover, in data set [4], the CC50 at 24 h is 61.2 µM.

With `C=C1CC[C@@H]2[C@](C)(COC(C)=O)[C@H](O)CC[C@@]2(C)[C@@H]1C/C=C1/C(=O)OC[C@H]1Oc1cccc2ccc(C)nc12`, in data set [3], the CC50 at 48 h amounted to 50.6 µM. Moreover, the EC50 result in the data set on Zika virus (snb-19) is on record as “Not Active”. Also, in data set [4], the CC50 at 24 h is above 100 µM.

With `C=C1CC[C@H]2[C@@](C)(CCC(=O)[C@@]2(C)COC(C)=O)[C@@H]1C/C=C1/C(=O)OC[C@H]1Oc1cccc2ccc(C)nc12`, the CC50 at 48 h in data set [3] came out at 72.4 µM. For the same molecule, the EC50 entry with Zika virus (snb-19) is “Not Active”. Further, the CC50 at 24 h in data set [4] is above 100 µM.

Take `C=C1CC[C@@H]2[C@]3(C)COC(C)(C)O[C@@H]3CC[C@@]2(C)[C@@H]1C/C=C1/C(=O)OC[C@@H]1Oc1cccc2ccc(C)nc12`: the CC50 with Vero was 55.9 µM; with SNB-19 it was 78.4 µM. The selectivity ratio in data set [1] was 6.6; in data set [2], 9.2. In addition, the EC50 with Zika virus (setting [5]) amounted to 8.5 µM.

`C=C1CC[C@@H]2[C@](C)(CO)[C@H](O)CC[C@@]2(C)[C@@H]1C/C=C1/C(=O)OC[C@H]1Oc1c(Cl)cc(Cl)c2cccnc12`: the selectivity ratio is 7.5 in data set [1] and 10.9 in data set [2]. Besides, the EC50 with Zika virus (setting [5]) amounted to 7.8 µM. For the same molecule, the CC50 with SNB-19 was determined as 85.2 µM.

Turning to `C=C1CC[C@@H]2[C@](C)(CO)[C@H](O)CC[C@@]2(C)[C@@H]1C/C=C1/C(=O)OC[C@@H]1Oc1c(Cl)cc(Cl)c2cccnc12`, the CC50 in the data set with Vero and in the data set on SNB-19 was above 100 µM each time. Further, the selectivity ratio in data set [1] and in data set [2] was above 7.5 in each case. Also, the EC50 in the data set with Zika virus (setting [5]) turned out to be 13.3 µM.

Consider `C=C1CC[C@@H]2[C@](C)(COC(C)=O)[C@H](O)CC[C@@]2(C)[C@@H]1C/C=C1/C(=O)OC[C@@H]1Oc1c(Cl)cc(Cl)c2cccnc12`, for which the half-maximal cytotoxic concentration (CC50) at 48 h in data set [3] worked out at 51.9 µM. Also, the EC50 result in the data set on Zika virus (snb-19) is listed as “Not Active”. Besides, the CC50 at 24 h in data set [4] came out at 39.3 µM.

Regarding `C=C1CC[C@@H]2[C@](C)(COC(C)=O)[C@H](O)CC[C@@]2(C)[C@@H]1C/C=C1/C(=O)OC[C@@H]1Oc1cccc2ccc(C)nc12`, in data set [3], the CC50 at 48 h stood at 46.5 µM. The EC50 result with Zika virus (snb-19) is reported as “Not Active”. Moreover, in data set [4], the CC50 at 24 h was 65.9 µM.

With `C=C1CC[C@H]2[C@@](C)(CCC(=O)[C@@]2(C)COC(C)=O)[C@@H]1C/C=C1/C(=O)OC[C@@H]1Oc1cccc2ccc(C)nc12`, in data set [3], the CC50 at 48 h was determined as 46.7 µM. The EC50 entry with Zika virus (snb-19) is listed as “Not Active”. Also, the CC50 at 24 h in data set [4] is 51.7 µM.

Take `C=C1CC[C@@H]2[C@]3(C)COC(C)(C)O[C@@H]3CC[C@@]2(C)[C@@H]1C/C=C1/C(=O)OC[C@H]1Oc1cccc2ccc(C)nc12`: the figures for the CC50 in the data set with Vero and in the data set on SNB-19 were 65.3 µM and 66.5 µM, respectively. Moreover, the selectivity ratio in data set [1] is 3.9; in data set [2], 4. Moreover, in the data set with Zika virus (setting [5]), the EC50 was 16.6 µM.

On to `C=C1CC[C@@H]2[C@]3(C)COC(C)(C)O[C@@H]3CC[C@@]2(C)[C@@H]1C/C=C1/C(=O)OC[C@H]1Oc1cccnc1[N+](=O)[O-]`, for which the CC50 at 48 h in data set [3] is 26.2 µM. For the same molecule, the EC50 result with Zika virus (snb-19) was “Not Active”. Also, the CC50 at 24 h in data set [4] turned out to be 46.5 µM.

On to `C=C1CC[C@@H]2[C@]3(C)COC(C)(C)O[C@@H]3CC[C@@]2(C)[C@@H]1C/C=C1/C(=O)OC[C@@H]1Oc1c(Cl)cc(Cl)c2cccnc12`, for which the CC50 at 48 h in data set [3] is 55.9 µM. Besides, the EC50 result in the data set with Zika virus (snb-19) is “Not Active”. Also, the CC50 at 24 h in data set [4] was 39.3 µM.

Consider `C=C1CC[C@@H]2[C@](C)(CO)[C@H](O)CC[C@@]2(C)[C@@H]1C/C=C1/C(=O)OC[C@@H]1Oc1cccc2cccnc12`, for which the CC50 at 48 h in data set [3] was 20.8 µM. In addition, the selectivity ratio in data set [1] was 16.1; in data set [2] it was 17.5. Further, the EC50 in the data set with Zika virus (setting [5]) stood at 1.3 µM. Moreover, the CC50 with SNB-19 is 22.7 µM.

In the case of `C=C1CC[C@H]2[C@@](C)(CCC(=O)[C@@]2(C)COC(C)=O)[C@@H]1C/C=C1/C(=O)OC[C@@H]1Oc1c(Cl)cc(Cl)c2cccnc12`, the CC50 turned out to be 57.4 µM in the data set with Vero and 72 µM in the data set with SNB-19. Besides, the selectivity ratio in data set [1] came to 2.3; in data set [2] it was 2.9. Besides, in the data set with Zika virus (setting [5]), the 50% effective concentration (EC50) came to 24.6 µM.

Consider `C=C1CC[C@H]2[C@@](C)(CCC(=O)[C@@]2(C)COC(C)=O)[C@@H]1C/C=C1/C(=O)OC[C@@H]1Oc1cccc2cccnc12`, for which the CC50 at 48 h in data set [3] came out at 12.8 µM. Besides, the EC50 entry in the data set with Zika virus (snb-19) is on record as “Not Active”. The CC50 at 24 h in data set [4] is 21.9 µM.

As for `C=C1CC[C@@H]2[C@]3(C)COC(C)(C)O[C@@H]3CC[C@@]2(C)[C@@H]1C/C=C1/C(=O)OC[C@@H]1Oc1cccc2cccnc12`, the results for the cytotoxic concentration (CC50) in the data set with Vero and in the data set with SNB-19 were 22 µM and 21.1 µM, respectively. Further, the selectivity ratio is 0.85 in data set [1] and 0.82 in data set [2]. Also, the EC50 in the data set on Zika virus (setting [5]) is 25.9 µM.

For the molecule `C=C1CC[C@H]2[C@@](C)(CCC(=O)[C@@]2(C)COC(C)=O)[C@@H]1C/C=C1/C(=O)OC[C@H]1Oc1c(Cl)cc(Cl)c2cccnc12`, the CC50 at 48 h in data set [3] came to 64.7 µM. Also, the EC50 result with Zika virus (snb-19) was “Not Active”. Moreover, the CC50 at 24 h in data set [4] is above 100 µM.

For the molecule `C=C1CC[C@@H]2[C@](C)(COC(C)=O)[C@H](O)CC[C@@]2(C)[C@@H]1C/C=C1/C(=O)OC[C@H]1Oc1c(Cl)cc(Cl)c2cccnc12`, the results for the CC50 with Vero and with SNB-19 were 85 µM and 88.7 µM, respectively. In addition, the selectivity ratio is 18.9 in data set [1] and 19.7 in data set [2]. The EC50 in the data set on Zika virus (setting [5]) amounted to 4.5 µM.

`C=C1CC[C@@H]2[C@](C)(CO)[C@H](O)CC[C@@]2(C)[C@@H]1C/C=C1/C(=O)OC[C@@H]1Oc1cccc2ccc(C)nc12`: the CC50 was 99.8 µM in the data set on Vero and above 100 µM in the data set on SNB-19. Also, the values for the selectivity ratio in data set [1] and in data set [2] were 3.9 and above 3.9, respectively. In the data set with Zika virus (setting [5]), the EC50 turned out to be 25.8 µM.

Regarding `C=C1CC[C@@H]2[C@](C)(COC(C)=O)[C@H](O)CC[C@@]2(C)[C@@H]1C/C=C1/C(=O)OC[C@@H]1Oc1cccc2cccnc12`, in data set [3], the CC50 at 48 h came out at 27.5 µM. Besides, the concentration giving a half-maximal response (EC50) entry with Zika virus (snb-19) is listed as “Not Active”. Also, the CC50 at 24 h in data set [4] was determined as 49.5 µM.

In the case of `C=C1CC[C@@H]2[C@](C)(CO)[C@H](O)CC[C@@]2(C)[C@@H]1C/C=C1/C(=O)OC[C@H]1Oc1ccnc2ccccc12`, the CC50 at 48 h in data set [3] was 22.8 µM. In addition, the results for the selectivity ratio in data set [1] and in data set [2] were 2.1 and 5.5, respectively. Moreover, the EC50 with Zika virus (setting [5]) was found to be 11 µM. In addition, the CC50 in the data set with SNB-19 was determined as 60.1 µM.

In the case of `C=C1CC[C@@H]2[C@](C)(CO)[C@H](O)CC[C@@]2(C)[C@@H]1C/C=C1/C(=O)OC[C@H]1Oc1cccc2ccc(C)nc12`, the CC50 at 48 h in data set [3] amounted to 61.4 µM. For the same molecule, the EC50 result in the data set on Zika virus (snb-19) was “Not Active”. Besides, the CC50 at 24 h in data set [4] is above 100 µM.

For the molecule `C=C1CC[C@@H]2[C@]3(C)COC(C)(C)O[C@@H]3CC[C@@]2(C)[C@@H]1C/C=C1/C(=O)OC[C@H]1Oc1c(Cl)cc(Cl)c2cccnc12`, in data set [3], the half-maximal cytotoxic concentration (CC50) at 48 h amounted to 58.6 µM. In the data set with Zika virus (snb-19), the EC50 result is given as “Not Active”. In data set [4], the CC50 at 24 h amounted to 63.5 µM.

The values above are taken from ChEMBL document CHEMBL4602646, “Design, synthesis and discovery of andrographolide derivatives against Zika virus infection” (Eur J Med Chem, 2020).
